# Screening results (PubChem BioAssay)
# Hits are enriched below; roughly 2.1% of the tested compounds scored in any of these assays.
# EBI2 antag: blocks human EBI2 receptor beta-arrestin signaling; EBI2 beta-arrestin recruitment, luminescence, 7a,25-OHC stimulated; inhibition, % at 5 µM; 360,000 tested, 0.81% active; in the data active means inhibition above about 38%;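 further: enzyme fragment complementation signal reports receptor beta-arrestin coupling in cells; 0% = agonist plus DMSO wells and 100% = wells without agonist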
# APJ antagonist: APJ receptor antagonism. CHO-K1 APJ beta-arrestin complementation, luminescence. inhibition, % at 20 µM. 330,000 tested, 0.32% active;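 active means inhibition above about 40% at 20 µM, limit read from the data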;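 further: cells challenged with 10 nM apelin-13 agonist together with compound; plate controls were apelin-13 plus DMSO wells for no effect and DMSO wells lacking apelin-13 for full effect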
# APJ ag: APJ receptor agonism; P35414; CHO-K1 APJ PathHunter beta-arrestin, luminescence; 0% DMSO wells, 100% apelin; activation, % at 20 µM; 330,000 tested, 0.11% active; AID 2520;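 active means activation more than six SD over the plate average, tested at 20 µM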;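 further: 0% = DMSO alone and 100% = apelin-13 at 10 nM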
#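 Assay system – PathHunter CHO-K1 APJ (AGTRL-1) beta-arrestin reporter cells · Compound – one dose, 20 µM compound, 1% DMSO · Timing – compound 90 min 25 °C, reagent 1 h · Measured by – luminescence from split beta-galactosidase complementation, Galacton Star/Emerald II substrate · Measure – beta-arrestin recruitment to APJ as agonist activity, luminescent signal · Benchmarks – DMSO vs Apelin-13 10 nM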
# HTR2A ag: agonists of mouse serotonin 5-HT2A receptor (HTR2A); P35363; CHO-K1 mHTR2A beta-arrestin complementation, luminescence; percent of 30 µM serotonin response; activation, % at 7.6 µM; 360,000 tested, 0.66% active; AID 624169;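 active means activation above a run cutoff, the mean activation of all tested compounds plus 3 SD, cut at about 14% in these data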;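 further: 0% = plate median of compound wells and 100% = 30 µM serotonin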
# CXCR6 inh: inhibitors of human CXCR6 receptor; O00574; inhibition, % at 20 µM; AID 602244; CHO-K1 PathHunter CXCR6 beta-arrestin, luminescence; 360,000 tested, 0.36% active; in the data active means inhibition above about 34%, passing the limit was not always enough;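 further: antagonist mode with CXCL16 agonist at 10 nM final; 0% = 10 nM CXCL16 with DMSO and 100% = unstimulated wells without agonist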
# CCR6 antag: antagonists of human CCR6 receptor | CHO-K1 CCR6 PathHunter beta-arrestin, luminescence, CCL20-stimulated | inhibition, % at 20 µM | 340,000 tested, 0.49% active;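 active means compounds whose inhibition of the agonist-driven luminescence signal at 20 µM reaches about 50%, limit read from the data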;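 further: cells stimulated with CCL20 at 14 nM final; plate controls were DMSO with CCL20 for no effect and DMSO without agonist for full effect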
# Target sequence (P51684 whole entry, looked up): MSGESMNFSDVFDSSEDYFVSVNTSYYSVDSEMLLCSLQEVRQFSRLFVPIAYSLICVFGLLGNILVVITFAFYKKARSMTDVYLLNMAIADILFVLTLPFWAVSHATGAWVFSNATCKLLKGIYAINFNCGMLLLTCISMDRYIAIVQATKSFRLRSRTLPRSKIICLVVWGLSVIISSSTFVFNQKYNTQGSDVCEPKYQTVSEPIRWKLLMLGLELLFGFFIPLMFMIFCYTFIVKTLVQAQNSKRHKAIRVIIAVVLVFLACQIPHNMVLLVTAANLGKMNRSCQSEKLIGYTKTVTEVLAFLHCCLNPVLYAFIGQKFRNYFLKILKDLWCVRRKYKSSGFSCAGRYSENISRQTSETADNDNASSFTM
# An asterisk follows results filed as active; . = no result shown.
SMILES,EBI2 antag,APJ antagonist,APJ ag,HTR2A ag,CXCR6 inh,CCR6 antag
CCCCN(C(=O)CCC(=O)Nc1cc(C)on1)C(C(=O)NC1CCCC1)c1ccc(OC)cc1 (stereo unspecified),5,-2,1,4,6,7
O=C(Nc1cccnc1)c1cc(-c2ccccc2)on1,-7,-9,4,-1,-13,-6
CC(C)(C)c1cnnn1-c1ccc(C(=O)CCl)cc1,8,20,-4,-3,12,65*
COc1cc(/C=N/n2c(=S)[nH]nc(C)c2=O)cc([N+](=O)[O-])c1O,17,5,-4,0,3,-2
CCOC(=O)c1cnc(-c2ccccc2)nc1Oc1ccc(Cl)c(Cl)c1,20,-6,-8,0,0,20
N=C1C=CC(=C(c2ccc(N)cc2)c2ccc(N)cc2)C=C1,15,.,.,-12,39,51*
Cc1c(C(=O)O)sc2nc(-c3cccs3)cc(C(F)(F)F)c12,6,16,1,0,1,-2
CC1CC(C)CN(S(=O)(=O)N2CCCC(C(=O)NCc3ccccc3Cl)C2)C1 (stereo unspecified),5,4,4,4,7,56*
CCOc1ccccc1NC(=O)COc1cccc(-n2cnnn2)c1,14,5,0,-2,4,0
O=c1[nH]c(-c2ccccn2)nc2sc(-c3ccccc3)cc12,87*,.,.,-1,25,36
COc1cc(/C=C2/C(=O)NN(c3cccc(F)c3)C2=O)ccc1OC(=O)c1ccco1,-20,-1,-3,2,40*,0
CN(CCOc1ccc(Cl)cc1)C(=O)c1cccc(S(=O)(=O)N2CCN(c3ccc(F)cc3)CC2)c1,56*,.,.,-3,21,7
Cc1ccc(C(CCN(Cc2ccccc2)C(=O)c2ccco2)c2ccco2)cc1 (stereo unspecified),-1,0,-1,-3,16,52*
CCOC(=O)/C(=C/c1ccc(OC(F)F)cc1)C1=Nn2c(nnc2-c2ccc(Cl)cc2)SC1,48*,.,.,0,16,36
COc1ccnc(CSC(N)=Nc2cccc(C(F)(F)F)c2)c1,-6,.,.,5,28,53*
COc1cccc(NC(=O)N2CCc3nc(Nc4cc(Cl)cc(Cl)c4)ncc3C2)c1,24,.,.,0,-3,.
CCOc1ccc(N2C(=O)CC(Sc3nnnn3-c3ccccc3)C2=O)cc1 (stereo unspecified),-1,.,.,-5,52*,.
Cc1cc(Cl)n2nc(C)c(-c3ccc(Cl)cc3)c2n1,-1,-31,6,-2,9,0
CCOC(=O)CSc1nnc(-c2cccnc2)o1,-3,14,-4,2,3,-3
COc1ccc(CCNC(=O)CSc2nnc(Cc3cccn3C)n2C)cc1OC,-4,11,-1,-2,-1,-6
O=C1C=CC(=O)N1c1ccc(OC(F)F)cc1,7,.,.,5,103*,.
CCOc1ccc2nc(N3C(=O)CNC3=S)sc2c1,-17,13,-4,-11,32,60*
O=C(N/N=C/c1cc([N+](=O)[O-])ccc1O)c1cccc2cc[nH]c12,63*,8,-5,-2,16,27
CC1CN(Cc2nc3c(c(=O)n(C)c(=O)n3C)n2CC(=O)c2ccccc2)CC(C)O1 (stereo unspecified),0,0,-8,2,4,8
Cc1ccnc(NC(=O)CNC(=O)c2sc3ccccc3c2Cl)c1,-3,18,-1,-2,0,-14
SMILES,EBI2 antag,APJ antagonist,APJ ag,HTR2A ag,CXCR6 inh,CCR6 antag
CC(C)(C)NC(=O)C(=O)NNC(=O)c1ccco1,4,-4,-3,4,3,15
Cc1cccc2cc(C#N)c(SCC(=O)N3CC(=O)Nc4ccccc43)nc12,57*,7,4,-2,1,13
O=C(NC(=S)Nc1ccccc1)c1cc(-c2ccccc2)nc2ccccc12,5,35,-6,-12,29,55*
Cc1ccc(-n2c(C)cc(C(=O)CN3CCOCC3)c2C)cc1C,1,10,-3,-5,5,-6
COc1ccc(CCNC(=O)CCNC(=O)c2ccc(Br)cc2)cc1OC,-10,4,-3,-3,1,2
O=C(O)/C=C/C(=O)N1CCN(Cc2ccc3c(c2)OCO3)CC1,-11,20,-2,1,-4,-9
CCC(=O)Nc1cccc(NC(=O)c2ccc(C)cc2Cl)c1,3,-13,-4,-1,-4,-1
Cc1ccc(Nc2c([N+](=O)[O-])ccc3c2=NC2(CCCCC2)N=3)cc1,62*,-46,4,5,5,31
CC1CC(C)CN(CC(=O)NC(c2ccccc2)c2ccccc2)C1 (stereo unspecified),12,6,-2,0,14,20
O=c1c2c([N+](=O)[O-])cc([N+](=O)[O-])cc2sn1-c1ccc(Br)cc1,78*,-51,0,-1,22,50*
O=C1Nc2ccccc2/C1=C/c1ccccc1Cl,7,1,-4,-5,-1,17
CCOc1cc(CNc2ccc(N3CCCCC3)cc2)cc(Br)c1OCC(=O)NC(C)(C)C,3,-28,0,0,0,14
O=C(O)CCN1C(=O)/C(=C\c2ccc(-c3nc4ccccc4s3)o2)SC1=S,27,3,-2,2,38,53*
Cc1cccc(OCC(=O)NCC(=O)N/N=C/c2cc(Br)cc(Br)c2O)c1,-1,22,-3,3,45*,10
COc1cccc(NC(=O)c2ccc(OC(F)(F)F)cc2)c1,44*,-12,2,2,-2,17
Cc1c(C#N)c(O)n(C)c(=O)c1N=Nc1ccc(S(N)(=O)=O)cc1,2,.,.,-1,25,52*
CN(C)c1ccc(C(=O)/C=C/c2ccccc2)cc1,76*,10,-3,-3,7,21
CCc1cccc(NC(=O)CN(C)S(=O)(=O)c2cccs2)c1,-6,-35,1,1,-2,7
Cc1ccc(/C=C/C(=O)OCC(=O)NC(C)c2ccccc2)o1 (stereo unspecified),8,-3,-5,-3,-3,12
CN(C)/C(=N\S(=O)(=O)c1ccccc1)c1ccc(Cl)cc1,-13,3,-4,-3,0,-3
